Reference: ChEMBL document CHEMBL1133569, “A potent, long-acting, orally active (2R)-2-[(1R)-3, 3-difluorocyclopentyl]-2-hydroxy-2-phenylacetamide: novel muscarinic M(3) receptor antagonist with high selectivity for M(3) over M(2) receptors” (J Med Chem, 2000)

Experiments:
[1] = target: T1, Muscarinic acetylcholine receptor M2 (Homo sapiens, UniProt P08172); experiment: Inhibition of [3H]NMS binding to human muscarinic acetylcholine receptor M2 expressed in CHO cells; type: cell-based
T1 sequence (P08172 whole entry): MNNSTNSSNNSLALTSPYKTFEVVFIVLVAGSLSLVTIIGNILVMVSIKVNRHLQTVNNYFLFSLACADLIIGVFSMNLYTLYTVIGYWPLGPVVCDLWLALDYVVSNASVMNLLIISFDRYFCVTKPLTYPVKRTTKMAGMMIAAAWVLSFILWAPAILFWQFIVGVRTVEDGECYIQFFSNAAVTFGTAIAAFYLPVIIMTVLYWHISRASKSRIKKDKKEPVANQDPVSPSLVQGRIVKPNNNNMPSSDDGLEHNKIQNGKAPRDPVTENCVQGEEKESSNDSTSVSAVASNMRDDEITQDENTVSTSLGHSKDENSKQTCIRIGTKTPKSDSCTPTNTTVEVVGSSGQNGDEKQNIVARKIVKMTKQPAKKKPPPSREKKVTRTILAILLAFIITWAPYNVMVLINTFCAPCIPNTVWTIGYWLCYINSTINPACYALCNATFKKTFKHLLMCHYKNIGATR
Method in brief: (§1)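 Competition binding against [3H]-NMS on membranes from CHO cells expressing cloned human m2 or m3 receptors. Affinity is taken from inhibition of specific binding, as the mean of two or more independent assays.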

[2] = target: T2, Muscarinic acetylcholine receptor M3 (Homo sapiens, UniProt P20309); experiment: Inhibition of [3H]NMS binding to human muscarinic acetylcholine receptor M3 expressed in CHO cells; type: cell-based; method in brief: as §1
[3] = test system: Canis familiaris; experiment: Metacholine provocation test was conducted 4 hr after oral administration (1 mg/kg) in anesthetized dogs. The bronchodilatory activity is expressed as shifts; type: functional, Canis lupus familiaris
[4] = species on record: Homo sapiens; experiment: In vitro metabolic stability in human hepatic microsomes (1 mg protein/mL), expressed as the percent remaining after 30 min of incubation at […].; type: functional; settings: Liver, 37 °C
Method in brief: (§2)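 Test compound at 10 µM incubated 30 min at 37 °C with dog or human hepatic microsomes (1 mg protein/mL). Read-out is percent of parent remaining. More than 2 determinations.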

[5] = species on record: Canis familiaris; experiment: In vitro metabolic stability in dog hepatic microsomes (1 mg protein/mL), expressed as the percent remaining after 30 min of incubation at […].; type: functional; settings: Canis lupus familiaris, Liver, 37 °C; method in brief: as §2
[6] = target: T2, Muscarinic acetylcholine receptor M3; experiment: Ability to inhibit binding of [3H]NMS was determined by receptor binding assay using membranes from chinese hamster ovary (CHO) cells expressing cloned Muscarinic acetylcholine receptor M3; type: cell membranes
Method in brief: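 Radioligand displacement of [3H]-NMS specific binding on membranes prepared from CHO cells transfected with cloned human m3 receptor. Affinity was derived from inhibition of specific binding. Each value is the mean of two or more independent assays.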

[7] = species on record: Homo sapiens; experiment: In vitro metabolic stability in human hepatic microsomes (1 mg protein/mL) was reported as the percent remaining after 30 min of incubation […]; type: functional; settings: Liver; method in brief: as §2

T2 sequence (P20309 whole entry): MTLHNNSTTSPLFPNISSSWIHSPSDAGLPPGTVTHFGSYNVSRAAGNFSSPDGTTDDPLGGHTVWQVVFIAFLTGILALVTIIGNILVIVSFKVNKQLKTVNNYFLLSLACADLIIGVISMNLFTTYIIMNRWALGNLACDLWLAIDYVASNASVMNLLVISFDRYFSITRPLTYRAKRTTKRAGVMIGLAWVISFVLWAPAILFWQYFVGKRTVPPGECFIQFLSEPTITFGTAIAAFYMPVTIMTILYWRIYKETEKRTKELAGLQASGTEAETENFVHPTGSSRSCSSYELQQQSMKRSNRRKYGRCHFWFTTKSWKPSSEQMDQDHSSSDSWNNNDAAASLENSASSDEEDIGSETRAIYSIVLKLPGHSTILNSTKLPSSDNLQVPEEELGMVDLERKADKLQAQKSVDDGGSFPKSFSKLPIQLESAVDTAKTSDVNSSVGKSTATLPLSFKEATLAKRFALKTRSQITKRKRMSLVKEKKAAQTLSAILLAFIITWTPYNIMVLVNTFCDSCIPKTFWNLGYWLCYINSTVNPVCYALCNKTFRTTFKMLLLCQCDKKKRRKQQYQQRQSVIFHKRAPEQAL

Cc1ccc(CN2CCC(NC(=O)C(O)(c3ccccc3)C3CCCC3)CC2)cc1 (centres undefined)
Ki [1]: 22 nM
Ki [2]: 6.4 nM

Cc1cccc(CN2CCC(NC(=O)C(O)(c3ccccc3)C3CCCC3)CC2)n1 (centres undefined)
Ki [1]: 2400 nM
Ki [2]: 11 nM

O=C(NC1CCN(Cc2ccncc2)CC1)C(O)(c1ccccc1)C1CCCC1 (centres undefined)
Ki [1]: 6400 nM
Ki [2]: 190 nM

O=C(NC1CCN(CC2CCCCC2)CC1)[C@](O)(c1ccccc1)[C@@H]1CCC(F)(F)C1
Ki [1]: 21000 nM
Activity [3]: 2.3
Metabolic stability [4]: 86%
Metabolic stability [5]: 70%
Ki [2]: 18 nM

NCc1cccc(CN2CCC(NC(=O)[C@](O)(c3ccccc3)[C@@H]3CCC(F)(F)C3)CC2)c1
Ki [1]: 3400 nM
Metabolic stability [4]: 80%
Metabolic stability [5]: 77%
Ki [2]: 21 nM

O=C(NC1CCN(Cc2cccc(CO)c2)CC1)[C@](O)(c1ccccc1)[C@@H]1CCC(F)(F)C1
Ki [1]: 6900 nM
Activity [3]: 3.1
Metabolic stability [4]: 34%
Metabolic stability [5]: 73%

Nc1ccc(CN2CCC(NC(=O)[C@](O)(c3ccccc3)[C@@H]3CCC(F)(F)C3)CC2)nc1
Ki [1]: 930 nM
Ki [2]: 15 nM

O=C(NC1CCN(Cc2ccccc2)CC1)[C@](O)(c1ccccc1)[C@@H]1CCC(F)(F)C1
Ki [1]: 260 nM
Metabolic stability [4]: 47%
Metabolic stability [5]: 45%
Ki [2]: 3.8 nM

CC(C)=CCCN1CCC(NC(=O)[C@](O)(c2ccccc2)[C@H]2CCC(F)(F)C2)CC1
Ki [1]: 1400 nM
Metabolic stability [4]: 75%
Metabolic stability [5]: 77%
Ki [2]: 16 nM

O=C(NC1CCN(Cc2ccccc2)CC1)C(O)(c1ccccc1)C1CCCC1 (centres undefined)
Ki [1]: 30 nM

Cc1ccccc1CN1CCC(NC(=O)C(O)(c2ccccc2)C2CCCC2)CC1 (centres undefined)
Ki [1]: 37000 nM
Ki [2]: 220 nM

CC(C)=CCCN1CCC(NC(=O)[C@](O)(c2ccccc2)[C@H]2CC[C@@H](F)C2)CC1
Ki [1]: 2300 nM
Metabolic stability [4]: 75%
Metabolic stability [5]: 64%
Ki [2]: 11 nM

Cc1cc(CN2CCC(NC(=O)C(O)(c3ccccc3)C3CCCC3)CC2)cs1 (centres undefined)
Ki [1]: 24 nM
Ki [2]: 3.5 nM

Nc1cccc(CN2CCC(NC(=O)[C@](O)(c3ccccc3)[C@@H]3CCC(F)(F)C3)CC2)n1
Ki [1]: 530 nM
Activity [3]: >64
Metabolic stability [4]: 80%
Metabolic stability [5]: 84%
Ki [2]: 2.8 nM

O=C(NC1CCN(Cc2ccsc2)CC1)C(O)(c1ccccc1)C1CCCC1 (centres undefined)
Ki [1]: 79 nM
Ki [2]: 3.6 nM

Cc1cccc(CN2CCC(NC(=O)[C@](O)(c3ccccc3)[C@@H]3CCC(F)(F)C3)CC2)n1
Metabolic stability [4]: 52%
Metabolic stability [5]: 24%

O=C(NC1CCN(CC2CCCC2)CC1)C(O)(c1ccccc1)C1CCCC1 (centres undefined)
Ki [1]: 14000 nM
Ki [2]: 270 nM

CC(C)=CCCN1CCC(NC(=O)[C@](O)(c2ccccc2)[C@H]2CC[C@H](F)C2)CC1
Ki [1]: 1300 nM
Metabolic stability [4]: 66%
Metabolic stability [5]: 60%
Ki [2]: 19 nM

CC(C)=CCCN1CCC(NC(=O)[C@](O)(c2ccccc2)[C@H]2CC[C@H](O)C2)CC1
Ki [1]: 2300 nM
Activity [3]: 2.9
Metabolic stability [4]: 76%
Metabolic stability [5]: 75%
Ki [2]: 18 nM

Nc1ccc(CN2CCC(NC(=O)[C@](O)(c3ccccc3)[C@@H]3CCC(F)(F)C3)CC2)cc1F
Ki [1]: 310 nM
Metabolic stability [4]: 78%
Metabolic stability [5]: 78%
Ki [2]: 6.1 nM

COc1cccc(CN2CCC(NC(=O)C(O)(c3ccccc3)C3CCCC3)CC2)c1 (centres undefined)
Ki [1]: 270 nM
Ki [2]: 5.9 nM

O=C(NC1CCN(CC2CCCCCC2)CC1)[C@](O)(c1ccccc1)[C@@H]1CCC(F)(F)C1
Ki [1]: 17000 nM
Ki [6]: 28 nM

O=C(NC1CCN(Cc2ccoc2)CC1)C(O)(c1ccccc1)C1CCCC1 (centres undefined)
Ki [1]: 1800 nM
Ki [2]: 50 nM

COc1cccc(CN2CCC(NC(=O)[C@](O)(c3ccccc3)[C@@H]3CCC(F)(F)C3)CC2)c1
Metabolic stability [4]: 46%
Metabolic stability [5]: 53%

Nc1cccc(CN2CCC(NC(=O)[C@](O)(c3ccccc3)[C@@H]3CCC(F)(F)C3)CC2)c1
Ki [1]: 330 nM
Metabolic stability [4]: 90%
Metabolic stability [5]: 88%
Ki [2]: 6.9 nM

CC(C)=CCCN1CCC(NC(=O)[C@](O)(c2ccccc2)C2CCCC2)CC1
Ki [1]: 490 nM
Activity [3]: 5.2
Metabolic stability [4]: 54%
Metabolic stability [5]: 31%

Nc1ccc(CN2CCC(NC(=O)[C@](O)(c3ccccc3)[C@@H]3CCC(F)(F)C3)CC2)cc1
Ki [1]: 220 nM
Activity [3]: 43
Metabolic stability [4]: 88%
Metabolic stability [5]: 89%
Ki [2]: 7.8 nM

O=C(NC1CCN(CC2CCCCC2)CC1)C(O)(c1ccccc1)C1CCCC1 (centres undefined)
Ki [1]: 3300 nM
Ki [2]: 17 nM

O=C(NC1CCN(CC2CCCCCCC2)CC1)C(O)(c1ccccc1)C1CCCC1 (centres undefined)
Ki [1]: 9400 nM
Ki [2]: 93 nM

Cc1cccc(CN2CCC(NC(=O)[C@](O)(c3ccccc3)[C@@H]3CCC(F)(F)C3)CC2)c1
Ki [1]: 310 nM
Activity [3]: 25
Ki [6]: 2 nM
Metabolic stability [4]: 55%
Metabolic stability [5]: 32%

O=C(NC1CCN(Cc2cccc(O)c2)CC1)[C@](O)(c1ccccc1)[C@@H]1CCC(F)(F)C1
Ki [1]: 37 nM
Metabolic stability [4]: 56%
Metabolic stability [5]: 73%
Ki [2]: 5.4 nM

O=C(NC1CCN(Cc2cccnc2)CC1)C(O)(c1ccccc1)C1CCCC1 (centres undefined)
Ki [1]: 4600 nM
Ki [2]: 100 nM

O=C(NC1CCN(Cc2cccc(F)c2)CC1)[C@](O)(c1ccccc1)[C@@H]1CCC(F)(F)C1
Ki [1]: 480 nM
Metabolic stability [7]: 52%
Metabolic stability [5]: 23%
Ki [2]: 3.1 nM

O=C(NC1CCN(Cc2ccsc2)CC1)[C@](O)(c1ccccc1)[C@@H]1CCC(F)(F)C1
Metabolic stability [4]: 35%
Metabolic stability [5]: 37%

O=C(NC1CCN(CC2CCCCCC2)CC1)C(O)(c1ccccc1)C1CCCC1 (centres undefined)
Ki [1]: 3100 nM
Ki [2]: 12 nM

Cc1cccc(CN2CCC(NC(=O)C(O)(c3ccccc3)C3CCCC3)CC2)c1 (centres undefined)
Ki [1]: 70 nM
Ki [2]: 2.3 nM

O=C(NC1CCN(Cc2ccccn2)CC1)C(O)(c1ccccc1)C1CCCC1 (centres undefined)
Ki [1]: 320 nM
Ki [2]: 14 nM

CC(C)=CCCN1CCC(NC(=O)[C@](O)(c2ccccc2)[C@@H]2CCC(F)(F)C2)CC1
Ki [1]: 2000 nM
Activity [3]: 4.2
Metabolic stability [4]: 68%
Metabolic stability [5]: 70%
Ki [2]: 6.2 nM

O=C(NC1CCN(Cc2ccccn2)CC1)[C@](O)(c1ccccc1)[C@@H]1CCC(F)(F)C1
Ki [1]: 2400 nM
Metabolic stability [4]: 60%
Metabolic stability [5]: 45%
Ki [2]: 13 nM
